Laboratory results as given in ChEMBL document CHEMBL1914312, “(8R)-3β,8-dihydroxypolypoda-13E,17E,21-triene induces cell cycle arrest and apoptosis in treatment-resistant prostate cancer cells” (J Nat Prod, 2011).
pIC50: −log10 of the molar value. The source made the active and inactive calls. No cut-off for these calls is given here.

Key:
[1] = tested on: PC-3; assay: Induction of cell cycle arrest in human PC3 assessed as accumulation of cells at S-phase at 10 uM after 24 hrs by propidium iodide staining-based FACS analysis (reference value: 22.4 +/- 1.3%); format: functional
[2] = tested on: PC-3; assay: Induction of cell cycle arrest in human PC3 assessed as accumulation of cells at G0/G1-phase at 10 uM after 48 hrs by propidium iodide staining-based FACS analysis (reference value: 58.8 +/- 2.2%); format: functional
[3] = tested on: PC-3; assay: Cytotoxicity against human PC3 cells assessed as cell death at 3 to 30 uM after 48 hrs by LDH-release assay in presence of 10 uM of pan-caspase inhibitor z-VAD-fmk
[4] = tested on: PC-3; assay: Induction of cell cycle arrest in human PC3 assessed as accumulation of cells at G2/M-phase at 10 uM after 48 hrs by propidium iodide staining-based FACS analysis (reference value: 17.3 +/- 1.2%); format: functional
[5] = tested on: PC-3; assay: Cytotoxicity against human PC3 cells at 10 '-5 to 10 uM after 72 hrs by XTT assay; format: functional, cell-based
[6] = tested on: PC-3; assay: Antitumor activity against human PC3 cells xenografted in chicken chorioallantoic membrane assessed as decrease in tumor size treated topically QD for 4 days by immunohistochemical analysis; format: functional, cell-based
Procedure, shortened: (§1)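 0.7× 10^6 log-phase PC-3 cells in 20 μL medium/matrigel (1:1) grafted onto chicken CAM; from day 1, topical 20 μL compound or solvent once daily for 4 days. Xenografts fixed, paraffin-embedded, immunostained for Ki-67 with hematoxylin counterstain; staining quantified by image analysis; n = 3–6.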

[7] = tested on: PC-3; assay: Cytotoxicity against human PC3 cells at 4 uM after 72 hrs by XTT assay; format: functional, cell-based; details: PC-3, 72 h
[8] = tested on: PC-3; assay: Induction of cell cycle arrest in human PC3 cells assessed as decrease in cyclin D1 expression at 3 to 10 uM after 24 hrs by Western blot analysis; format: functional, cell-based
Procedure, shortened: (§2)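 PC-3 whole-cell lysates at equal protein separated by SDS-PAGE and immunoblotted for cyclin D1 (24 h treatment) or cyclin E and p21Waf1/Cip1 (48 h treatment); actin as loading control; three independent repeats.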

[9] = tested on: PC-3; assay: Cytotoxicity against human PC3 cells at 30 uM after 48 hrs by XTT assay; format: functional, cell-based; details: PC-3, 48 h
[10] = tested on: PC-3; assay: Induction of cell cycle arrest in human PC3 assessed as accumulation of cells at G0/G1-phase at 10 uM after 24 hrs by propidium iodide staining-based FACS analysis (reference value: 58.7 +/- 1.4%); format: functional
[11] = tested on: PC-3; assay: Induction of apoptosis in human PC3 cells assessed as increase in phosphatidylserine expression on outer cell membrane leaflet at 3 to 30 uM by annexin V-FITC and propidium iodine staining-based by flow cytometric analysis; format: functional; details: TDE = time-dependent effect
Procedure, shortened: (§3)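 PC-3 cells exposed 48 and 72 h, adherent cells detached with citric saline, stained with FITC-annexin V and propidium iodide, analysed by flow cytometry for annexin V+ cells. Means ± SEM of three experiments, Newman-Keuls test.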

[12] = tested on: PC-3; assay: Induction of cell cycle arrest in human PC3 assessed as accumulation of cells at G2/M-phase at 10 uM after 24 hrs by propidium iodide staining-based FACS analysis (reference value: 18.9 +/- 0.3%); format: functional
[13] = tested on: PC-3; assay: Induction of apoptosis in human PC3 cells assessed as DNA fragmentation at 10 uM after 72 hrs by SDS-PAGE analysis; format: functional, cell-based; details: in the assay text read “agarose gel electrophoresis” for “SDS-PAGE analysis”
Procedure, shortened: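 PC-3 cells cultured with compound or solvent for 72 h; floating cells lysed in buffer of 100 mM Tris-HCl pH 8.0, 2 mM EDTA, 0.8% SDS, RNase A and proteinase K; DNA ladder resolved on 1.5% agarose gel.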

[14] = tested on: PC-3; assay: Antitumor activity against human PC3 cells xenografted in chicken chorioallantoic membrane assessed as inhibition of cell proliferation treated topically QD for 4 days by immunohistochemical analysis; format: functional, cell-based; procedure, shortened: as §1
[15] = tested on: PC-3; assay: Induction of cell cycle arrest in human PC3 cells assessed as decrease in cyclin E expression at 3 to 10 uM after 48 hrs by Western blot analysis; format: functional, cell-based; procedure, shortened: as §2
[16] = tested on: PC-3; assay: Antitumor activity against human PC3 cells xenografted in chicken chorioallantoic membrane assessed as inhibition of tumor angiogenesis treated topically QD for 4 days using desmin staining by immunohistochemical analysis; format: functional, cell-based
Procedure, shortened: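 PC-3 cells (0.7× 10^6 in 20 μL medium/matrigel 1:1) grafted onto chicken CAM, dosed topically with 20 μL compound or solvent once daily for 4 days from day 1. Paraffin sections immunostained for desmin as angiogenesis marker, hematoxylin counterstain; staining quantified by image analysis; n = 3–6.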

[17] = tested on: PC-3; assay: Induction of cell cycle arrest in human PC3 assessed as accumulation of cells at S-phase at 10 uM after 48 hrs by propidium iodide staining-based FACS analysis (reference value: 23.9 +/- 1.1%); format: functional
[18] = tested on: PC-3; assay: Induction of apoptosis in human PC3 cells assessed as increase in phosphatidylserine expression on outer cell membrane leaflet after 48 to 72 hrs by annexin V-FITC and propidium iodine staining-based by flow cytometric analysis; format: functional; procedure, shortened: as §3
[19] = Cytotoxicity against human RWPE1 cells at 1 to 30 uM after 48 hrs by XTT assay; format: cell-based; details: rwpe-1, 48 h
Procedure, shortened: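 Normal prostate epithelial RWPE-1 cells (HPV18-immortalized) grown in keratinocyte serum-free medium, 3–5 × 10^3 cells/well, treated 48 h; viability by XTT reduction (final 125 μM XTT, 25 μM phenazine methosulfate, 4 h), A450. Means ± SEM of 3–5 experiments in triplicate.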

[20] = tested on: PC-3; assay: Antiproliferative activity against human PC3 cells assessed as reduction in colony formation after 21 days using crystal violet staining by anchorage-independent soft agar assay; format: functional, cell-based
Procedure, shortened: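 PC-3 cells (Ham's F12-K, 10% FCS) seeded at 1000 cells/cm2 in 0.35% agar with 10 μM compound or solvent; colonies grown 21 days, fixed and stained with crystal violet.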

[21] = tested on: PC-3; assay: Cytotoxicity against human PC3 cells after at 30 uM after 48 to 72 hrs by XTT assay; format: functional, cell-based
[22] = tested on: PC-3; assay: Induction of cell cycle arrest in human PC3 cells assessed as change in p21WAF1/Cip1 level at 3 to 10 uM after 48 hrs by Western blot analysis; format: functional, cell-based; procedure, shortened: as §2
[23] = tested on: PC-3; assay: Induction of apoptosis in human PC3 cells assessed as increase in phosphatidylserine expression on outer cell membrane leaflet at 10 uM by annexin V-FITC and propidium iodine staining-based by flow cytometric analysis; format: functional; details: TDE = time-dependent effect; procedure, shortened: as §3
[24] = tested on: PC-3; assay: Induction of cell cycle arrest in human PC3 assessed as accumulation of cells at G2/M-phase at 10 nM after 48 hrs by propidium iodide staining-based FACS analysis; format: functional
Procedure, shortened: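 Positive-control treatment of PC-3 cells, then trypsinization, 70% ethanol fixation, propidium iodide DNA staining with 40 μg/mL RNase A, flow cytometric DNA content and modelled phase distribution.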

[25] = tested on: PC-3; assay: Cytotoxicity against human PC3 cells after at 10 uM after 72 hrs by XTT assay; format: functional, cell-based

CC(C)=CCC/C(C)=C/CC/C(C)=C/CC[C@@H]1[C@@]2(C)CC[C@H](O)C(C)(C)[C@@H]2CC[C@@]1(C)O
Activity [1]: 5.6% | Activity [2]: 74.2% | Activity [3]: inactive | Activity [4]: 17.3% | Activity [5]: Active | Activity [6]: Dose-dependent effect | pIC50 [7]: 5.40 | Activity [8]: Active | pIC50 [9]: 4.52 | Activity [10]: 75.4% | Activity [11]: tde | Activity [12]: 18.9% | Activity [13]: Active | Activity [14]: Dose-dependent effect | Activity [15]: Active | Activity [16]: Dose-dependent effect | Activity [17]: 9.3% | Activity [18]: Dose-dependent effect | Activity [19]: Non-toxic | Activity [20]: Dose-dependent effect | Activity [21]: Active | Activity [22]: inactive

CC(=O)O[C@@]12CO[C@@H]1C[C@H](O)[C@@]1(C)C(=O)[C@H](O)C3=C(C)[C@@H](OC(=O)[C@H](O)[C@@H](NC(=O)OC(C)(C)C)c4ccccc4)C[C@@](O)([C@@H](OC(=O)c4ccccc4)[C@H]21)C3(C)C
Activity [5]: Active | Activity [23]: tde | Activity [24]: Active | Activity [25]: inactive
